In brackets after ≈: the same amount, converted by molar mass.
Tests used:
Assay type in all cases: functional
Pseudomonas aeruginosa [1] = experiment: Antimicrobial activity against Pseudomonas aeruginosa PAO1 with rpoN mutation after 24 hrs; conditions: PAO1, 24 h
Outline: (§1)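 Broth microdilution in LB broth, inoculum 1 × 10⁶ cells/ml. MIC read after 24 h at 37°C as the lowest concentration giving complete growth inhibition by unaided eye. For MBC, 10 μl from each well without visible growth was plated on LB agar and incubated 24 h at 37°C.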

Pseudomonas aeruginosa [2] = experiment: Antimicrobial activity against Pseudomonas aeruginosa PAO1 with pvdS mutation after 24 hrs; conditions: PAO1, 24 h; outline: as §1
Pseudomonas aeruginosa [3] = experiment: Antimicrobial activity against wild type Pseudomonas aeruginosa PAO1 after 24 hrs; conditions: PAO1, 24 h; outline: as §1
Pseudomonas aeruginosa [4] = experiment: Increase in pvdS gene expression in Pseudomonas aeruginosa PAO1 with rpoN mutation at 8 ug/ml after 3 hrs relative to wild type
Outline: (§2)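 Overnight LB cultures were washed and resuspended in fresh LB with ofloxacin 8 μg/ml. Sampling was at 0, 1, 3 and 5 h, with RNA stabilized immediately. DNase-treated total RNA (~650 ng) was reverse transcribed. qRT-PCR was quantified against external plasmid standard curves and normalized to the rpsL reference gene. Triplicate reactions.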

Pseudomonas aeruginosa [5] = experiment: Increase in vqsR gene expression in Pseudomonas aeruginosa PAO1 with rpoN mutation at 8 ug/ml relative to wild type; outline: as §2
Pseudomonas aeruginosa [6] = experiment: Increase in GFP tagged vqsR protein expression in Pseudomonas aeruginosa PAO1 with rpoN mutation at 8 ug/ml by flow cytometry relative to wild type
Outline: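 Strains carried a plasmid GFP reporter driven by the vqsR promoter. Cells were grown in LB broth with carbenicillin 400 μg/ml. Stationary-phase (overnight) cultures were washed, resuspended in fresh LB and given ofloxacin 8 μg/ml. Samples were taken over 0–5 h, washed and resuspended in PBS. Mean fluorescence intensity came from 20,000 events, corrected for background (PAO1 without gfp). Three experiments.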

| SMILES | MBC (Pseudomonas aeruginosa [1]) [µg/mL] | MIC (Pseudomonas aeruginosa [1]) [µg/mL] | MBC (Pseudomonas aeruginosa [2]) [µg/mL] | MIC (Pseudomonas aeruginosa [2]) [µg/mL] | MBC (Pseudomonas aeruginosa [3]) [µg/mL] | MIC (Pseudomonas aeruginosa [3]) [µg/mL] | Fold change (Pseudomonas aeruginosa [4]) | Fold change (Pseudomonas aeruginosa [5]) | Fold change (Pseudomonas aeruginosa [6]) |
| --- | --- | --- | --- | --- | --- | --- | --- | --- | --- |
| C[C@@H](O)[C@H]1C(=O)N2C(C(=O)[O-])=C(SC3Cn4cnc[n+]4C3)[C@H](C)[C@H]12 (some centres not stated) [BIAPENEM] | 16 (≈ 45.7 µM) | 0.5 (≈ 1.43 µM) | 1 (≈ 2.85 µM) | 0.5 (≈ 1.43 µM) | 2 (≈ 5.71 µM) | 0.5 (≈ 1.43 µM) | – | – | – |
| O=C(O)c1cn(C2CC2)c2cc(N3CCNCC3)c(F)cc2c1=O [CIPROFLOXACIN] | 2 (≈ 6.04 µM) | 0.25 (≈ 0.754 µM) | 0.25 (≈ 0.754 µM) | 0.125 (≈ 0.377 µM) | 0.5 (≈ 1.51 µM) | 0.125 (≈ 0.377 µM) | – | – | – |
| C[C@@H](O)[C@H]1C(=O)N2C(C(=O)O)=C(SCCNC=N)C[C@H]12 [IMIPENEM ANHYDROUS] | 16 (≈ 53.4 µM) | 1 (≈ 3.34 µM) | 4 (≈ 13.4 µM) | 1 (≈ 3.34 µM) | 1 (≈ 3.34 µM) | 1 (≈ 3.34 µM) | – | – | – |
| CC1COc2c(N3CCN(C)CC3)c(F)cc3c(=O)c(C(=O)O)cn1c23 (configuration not stated) [OFLOXACIN] | 2 (≈ 5.53 µM) | 1 (≈ 2.77 µM) | 2 (≈ 5.53 µM) | 1 (≈ 2.77 µM) | 1 (≈ 2.77 µM) | 1 (≈ 2.77 µM) | 30 | 2.5 | 8 |
